Assays:
[1] = target: T1, Mitogen-activated protein kinase kinase kinase 19 (Homo sapiens) (UniProt Q56UN5); test: Inhibition of YSK4 (unknown origin) at 1 uM relative to control; conditions: values are per cent of control
T1 sequence (whole entry): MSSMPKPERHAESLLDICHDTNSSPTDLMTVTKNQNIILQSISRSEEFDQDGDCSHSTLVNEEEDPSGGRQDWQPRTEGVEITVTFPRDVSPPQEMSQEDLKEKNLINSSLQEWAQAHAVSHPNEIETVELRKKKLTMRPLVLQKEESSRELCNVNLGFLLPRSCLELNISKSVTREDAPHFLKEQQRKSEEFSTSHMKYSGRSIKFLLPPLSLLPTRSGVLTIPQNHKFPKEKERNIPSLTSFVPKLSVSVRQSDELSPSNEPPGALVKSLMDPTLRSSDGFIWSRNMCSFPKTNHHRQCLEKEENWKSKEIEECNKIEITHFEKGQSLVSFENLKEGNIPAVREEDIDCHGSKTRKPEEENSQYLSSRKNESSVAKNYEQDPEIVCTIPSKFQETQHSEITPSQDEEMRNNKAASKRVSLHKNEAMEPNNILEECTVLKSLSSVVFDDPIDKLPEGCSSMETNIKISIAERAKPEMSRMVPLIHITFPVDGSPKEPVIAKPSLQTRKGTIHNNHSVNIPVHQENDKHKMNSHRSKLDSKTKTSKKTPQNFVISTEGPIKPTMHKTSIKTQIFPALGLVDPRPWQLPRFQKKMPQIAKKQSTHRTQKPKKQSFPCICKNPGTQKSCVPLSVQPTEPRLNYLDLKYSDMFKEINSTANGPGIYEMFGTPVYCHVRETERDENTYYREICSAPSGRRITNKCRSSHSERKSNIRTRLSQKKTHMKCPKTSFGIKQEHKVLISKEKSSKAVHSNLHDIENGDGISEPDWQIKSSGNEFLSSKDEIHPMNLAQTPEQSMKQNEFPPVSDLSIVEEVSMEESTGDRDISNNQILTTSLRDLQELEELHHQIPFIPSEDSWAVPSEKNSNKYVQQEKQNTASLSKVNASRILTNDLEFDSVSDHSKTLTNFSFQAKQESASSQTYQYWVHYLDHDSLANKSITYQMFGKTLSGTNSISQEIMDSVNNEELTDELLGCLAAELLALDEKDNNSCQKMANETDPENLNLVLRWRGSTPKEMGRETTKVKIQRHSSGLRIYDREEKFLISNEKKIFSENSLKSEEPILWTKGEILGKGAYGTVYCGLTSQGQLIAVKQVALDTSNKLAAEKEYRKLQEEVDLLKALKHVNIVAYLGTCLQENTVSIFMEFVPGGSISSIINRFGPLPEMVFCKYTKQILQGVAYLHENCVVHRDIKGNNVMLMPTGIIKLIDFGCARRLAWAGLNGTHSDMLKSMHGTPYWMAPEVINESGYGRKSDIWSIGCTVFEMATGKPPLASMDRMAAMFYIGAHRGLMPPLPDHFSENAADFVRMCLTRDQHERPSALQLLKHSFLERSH
Method in brief: (§1)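 KinomeSCAN competitive binding panel of 100 kinases; compounds tested at 1 µM in duplicate; read-out is percent […] control.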

[2] = target: Cyclin-dependent kinase 18 (Homo sapiens) (UniProt Q07002); test: Inhibition of PCTK3 (unknown origin) at 1 uM relative to control; conditions: values are per cent of control; method in brief: as §1
[3] = target: Platelet-derived growth factor receptor beta (Homo sapiens) (UniProt P09619); test: Inhibition of PDGFRB (unknown origin) at 1 uM relative to control; conditions: values are per cent of control; method in brief: as §1
[4] = target: Rho-associated protein kinase 2 (Homo sapiens) (UniProt O75116); test: Inhibition of ROCK2 (unknown origin) at 1 uM relative to control; conditions: values are per cent of control; method in brief: as §1
[5] = target: T2, Mitogen-activated protein kinase kinase kinase 7 (Homo sapiens) (UniProt O43318); test: Inhibition of TAK1 (unknown origin) at 1 uM relative to control; conditions: values are per cent of control; method in brief: as §1
T2 sequence (whole entry): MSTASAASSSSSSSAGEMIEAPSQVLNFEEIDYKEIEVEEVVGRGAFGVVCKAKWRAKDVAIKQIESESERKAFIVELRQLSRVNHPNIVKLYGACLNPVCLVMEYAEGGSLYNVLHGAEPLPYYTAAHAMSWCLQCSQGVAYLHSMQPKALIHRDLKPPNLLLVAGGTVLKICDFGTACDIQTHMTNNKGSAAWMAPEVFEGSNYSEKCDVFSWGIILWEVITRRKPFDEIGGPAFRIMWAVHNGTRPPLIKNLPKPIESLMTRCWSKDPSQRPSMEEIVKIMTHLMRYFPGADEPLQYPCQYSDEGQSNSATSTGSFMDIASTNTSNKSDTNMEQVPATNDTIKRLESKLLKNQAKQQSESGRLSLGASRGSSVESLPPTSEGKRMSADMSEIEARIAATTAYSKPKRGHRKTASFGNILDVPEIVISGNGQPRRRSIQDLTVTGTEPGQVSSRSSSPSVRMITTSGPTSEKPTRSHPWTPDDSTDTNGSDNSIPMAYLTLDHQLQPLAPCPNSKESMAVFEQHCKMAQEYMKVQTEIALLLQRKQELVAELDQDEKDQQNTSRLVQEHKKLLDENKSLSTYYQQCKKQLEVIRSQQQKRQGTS

[6] = target: Tyrosine-protein kinase Fyn (Homo sapiens) (UniProt P06241); test: Inhibition of FYN (unknown origin) at 1 uM relative to control; values are per cent of control
[7] = target: Mitogen-activated protein kinase 10 (Homo sapiens) (UniProt P53779); test: Inhibition of JNK3 (unknown origin) at 1 uM relative to control; values are per cent of control
[8] = target: Serine/threonine-protein kinase Nek6 (Homo sapiens) (UniProt Q9HC98); test: Inhibition of NEK6 (unknown origin) at 1 uM relative to control; values are per cent of control
[9] = target: T3, Interleukin-1 receptor-associated kinase 4 (Homo sapiens) (UniProt Q9NWZ3); test: Inhibition of IRAK4 (unknown origin) at 1 uM relative to control; values are per cent of control
T3 sequence (whole entry): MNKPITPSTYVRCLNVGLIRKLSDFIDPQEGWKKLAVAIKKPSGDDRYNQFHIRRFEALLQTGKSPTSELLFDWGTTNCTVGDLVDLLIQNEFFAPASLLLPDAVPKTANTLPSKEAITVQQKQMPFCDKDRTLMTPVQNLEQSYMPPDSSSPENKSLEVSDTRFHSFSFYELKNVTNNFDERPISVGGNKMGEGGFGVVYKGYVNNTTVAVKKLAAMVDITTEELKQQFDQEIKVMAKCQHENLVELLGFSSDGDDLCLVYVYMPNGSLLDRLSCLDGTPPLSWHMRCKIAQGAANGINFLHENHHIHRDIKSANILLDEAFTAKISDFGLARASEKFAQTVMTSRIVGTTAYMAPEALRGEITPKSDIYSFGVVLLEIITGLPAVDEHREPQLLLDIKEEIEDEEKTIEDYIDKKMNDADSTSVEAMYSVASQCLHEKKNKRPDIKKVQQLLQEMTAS

Mitogen-activated protein kinase 10 (Homo sapiens), sequence (P53779 whole entry): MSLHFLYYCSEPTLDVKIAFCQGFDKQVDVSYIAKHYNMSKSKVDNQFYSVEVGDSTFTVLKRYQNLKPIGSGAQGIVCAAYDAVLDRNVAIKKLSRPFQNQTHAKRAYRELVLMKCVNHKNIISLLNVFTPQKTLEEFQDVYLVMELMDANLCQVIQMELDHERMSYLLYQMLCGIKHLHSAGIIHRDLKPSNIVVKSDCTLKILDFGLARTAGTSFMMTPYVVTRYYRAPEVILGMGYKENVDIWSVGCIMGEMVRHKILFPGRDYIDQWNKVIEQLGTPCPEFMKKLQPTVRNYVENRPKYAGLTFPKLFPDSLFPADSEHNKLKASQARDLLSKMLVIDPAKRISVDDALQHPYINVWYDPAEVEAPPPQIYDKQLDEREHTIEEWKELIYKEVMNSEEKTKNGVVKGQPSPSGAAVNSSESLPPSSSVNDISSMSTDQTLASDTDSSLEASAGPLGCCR
Cyclin-dependent kinase 18 (Homo sapiens), sequence (Q07002 whole entry): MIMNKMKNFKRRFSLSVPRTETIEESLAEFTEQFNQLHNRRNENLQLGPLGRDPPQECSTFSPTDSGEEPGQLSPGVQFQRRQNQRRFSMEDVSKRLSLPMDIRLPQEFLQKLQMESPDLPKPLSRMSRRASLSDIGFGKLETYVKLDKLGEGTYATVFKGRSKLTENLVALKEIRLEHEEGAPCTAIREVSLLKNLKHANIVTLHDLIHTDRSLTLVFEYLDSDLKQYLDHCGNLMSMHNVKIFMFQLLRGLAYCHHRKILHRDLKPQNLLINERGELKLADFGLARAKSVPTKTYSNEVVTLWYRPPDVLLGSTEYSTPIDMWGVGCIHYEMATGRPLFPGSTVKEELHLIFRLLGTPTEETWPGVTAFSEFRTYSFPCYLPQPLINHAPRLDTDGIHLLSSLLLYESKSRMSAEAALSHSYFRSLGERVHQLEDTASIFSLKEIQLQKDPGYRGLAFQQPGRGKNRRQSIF
Rho-associated protein kinase 2 (Homo sapiens), sequence (O75116 whole entry, looked up): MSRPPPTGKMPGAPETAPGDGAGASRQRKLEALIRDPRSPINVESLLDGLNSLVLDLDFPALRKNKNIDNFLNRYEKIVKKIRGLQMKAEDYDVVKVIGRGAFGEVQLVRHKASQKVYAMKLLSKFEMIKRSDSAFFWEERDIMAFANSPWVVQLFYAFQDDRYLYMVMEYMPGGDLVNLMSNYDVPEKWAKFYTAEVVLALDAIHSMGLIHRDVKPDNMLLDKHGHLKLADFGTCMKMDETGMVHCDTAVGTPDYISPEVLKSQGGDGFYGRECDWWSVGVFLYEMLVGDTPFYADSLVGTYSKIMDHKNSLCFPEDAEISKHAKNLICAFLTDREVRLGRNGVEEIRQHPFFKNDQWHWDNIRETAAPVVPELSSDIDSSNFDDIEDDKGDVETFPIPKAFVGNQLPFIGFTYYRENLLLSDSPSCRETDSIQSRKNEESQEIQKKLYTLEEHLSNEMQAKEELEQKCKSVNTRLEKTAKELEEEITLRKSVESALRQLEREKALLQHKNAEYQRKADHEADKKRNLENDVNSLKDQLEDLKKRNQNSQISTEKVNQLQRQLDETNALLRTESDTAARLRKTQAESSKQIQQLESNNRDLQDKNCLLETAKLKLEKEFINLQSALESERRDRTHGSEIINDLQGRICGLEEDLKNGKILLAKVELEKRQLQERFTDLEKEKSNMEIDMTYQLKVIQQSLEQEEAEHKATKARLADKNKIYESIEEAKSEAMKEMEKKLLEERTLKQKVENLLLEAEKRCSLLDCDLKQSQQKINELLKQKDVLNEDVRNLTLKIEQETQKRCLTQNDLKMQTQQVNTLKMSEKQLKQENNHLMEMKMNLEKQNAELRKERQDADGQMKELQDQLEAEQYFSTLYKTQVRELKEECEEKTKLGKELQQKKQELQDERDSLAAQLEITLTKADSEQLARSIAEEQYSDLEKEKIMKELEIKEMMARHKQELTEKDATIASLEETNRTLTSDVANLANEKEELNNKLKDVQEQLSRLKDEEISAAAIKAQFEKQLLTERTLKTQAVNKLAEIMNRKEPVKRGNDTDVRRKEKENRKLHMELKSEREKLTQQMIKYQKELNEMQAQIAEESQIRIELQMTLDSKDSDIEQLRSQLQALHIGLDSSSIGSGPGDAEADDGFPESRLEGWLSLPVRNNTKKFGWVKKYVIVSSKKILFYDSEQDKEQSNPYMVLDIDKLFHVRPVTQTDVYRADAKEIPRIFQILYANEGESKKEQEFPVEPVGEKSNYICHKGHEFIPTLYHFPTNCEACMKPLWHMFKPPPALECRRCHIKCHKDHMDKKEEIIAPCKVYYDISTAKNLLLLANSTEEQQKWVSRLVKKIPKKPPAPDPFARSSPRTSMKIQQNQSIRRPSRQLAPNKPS
Platelet-derived growth factor receptor beta (Homo sapiens), sequence (P09619 whole entry): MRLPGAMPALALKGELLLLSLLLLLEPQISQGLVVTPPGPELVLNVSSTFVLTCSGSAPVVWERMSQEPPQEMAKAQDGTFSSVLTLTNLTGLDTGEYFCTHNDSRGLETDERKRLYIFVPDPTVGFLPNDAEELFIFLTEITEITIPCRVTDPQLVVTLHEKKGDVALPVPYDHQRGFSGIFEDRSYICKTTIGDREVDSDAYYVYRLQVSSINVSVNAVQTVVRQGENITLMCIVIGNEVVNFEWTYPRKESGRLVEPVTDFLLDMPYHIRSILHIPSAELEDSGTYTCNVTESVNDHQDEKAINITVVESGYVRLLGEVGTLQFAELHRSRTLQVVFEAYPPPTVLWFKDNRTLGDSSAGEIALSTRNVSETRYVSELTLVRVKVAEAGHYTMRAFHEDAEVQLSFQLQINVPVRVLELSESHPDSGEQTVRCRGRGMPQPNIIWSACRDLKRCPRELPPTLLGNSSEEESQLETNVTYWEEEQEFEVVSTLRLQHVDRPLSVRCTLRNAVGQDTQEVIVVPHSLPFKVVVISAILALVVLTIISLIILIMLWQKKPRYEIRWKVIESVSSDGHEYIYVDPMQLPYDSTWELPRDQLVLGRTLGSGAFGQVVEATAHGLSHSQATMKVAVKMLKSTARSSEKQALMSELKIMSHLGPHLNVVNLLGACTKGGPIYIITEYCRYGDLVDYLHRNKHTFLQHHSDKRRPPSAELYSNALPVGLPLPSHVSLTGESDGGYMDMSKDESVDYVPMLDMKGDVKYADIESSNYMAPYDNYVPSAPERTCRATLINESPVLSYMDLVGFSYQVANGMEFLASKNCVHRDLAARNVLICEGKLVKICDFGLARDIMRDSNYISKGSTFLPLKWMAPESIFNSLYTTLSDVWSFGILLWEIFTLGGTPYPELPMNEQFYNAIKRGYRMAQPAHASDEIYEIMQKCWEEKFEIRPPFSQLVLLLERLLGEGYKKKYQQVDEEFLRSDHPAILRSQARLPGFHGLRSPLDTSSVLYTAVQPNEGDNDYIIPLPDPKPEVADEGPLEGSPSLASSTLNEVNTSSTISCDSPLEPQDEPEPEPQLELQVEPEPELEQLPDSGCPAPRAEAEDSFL
Tyrosine-protein kinase Fyn (Homo sapiens), sequence (P06241 2-537 limits assumed): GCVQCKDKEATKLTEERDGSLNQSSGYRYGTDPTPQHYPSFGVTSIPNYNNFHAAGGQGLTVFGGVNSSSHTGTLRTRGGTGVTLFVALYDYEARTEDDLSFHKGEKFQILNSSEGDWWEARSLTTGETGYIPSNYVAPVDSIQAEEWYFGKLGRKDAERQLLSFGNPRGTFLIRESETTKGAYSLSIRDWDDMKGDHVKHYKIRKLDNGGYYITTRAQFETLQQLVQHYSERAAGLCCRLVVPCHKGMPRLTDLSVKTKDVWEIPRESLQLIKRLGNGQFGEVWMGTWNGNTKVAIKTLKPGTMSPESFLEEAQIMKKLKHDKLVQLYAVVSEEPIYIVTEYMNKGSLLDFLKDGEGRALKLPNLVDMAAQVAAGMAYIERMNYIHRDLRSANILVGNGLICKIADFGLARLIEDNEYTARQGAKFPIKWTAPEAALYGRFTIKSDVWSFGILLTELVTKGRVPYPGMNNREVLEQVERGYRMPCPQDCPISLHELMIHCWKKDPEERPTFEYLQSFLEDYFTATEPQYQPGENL
Serine/threonine-protein kinase Nek6 (Homo sapiens), sequence (Q9HC98 whole entry): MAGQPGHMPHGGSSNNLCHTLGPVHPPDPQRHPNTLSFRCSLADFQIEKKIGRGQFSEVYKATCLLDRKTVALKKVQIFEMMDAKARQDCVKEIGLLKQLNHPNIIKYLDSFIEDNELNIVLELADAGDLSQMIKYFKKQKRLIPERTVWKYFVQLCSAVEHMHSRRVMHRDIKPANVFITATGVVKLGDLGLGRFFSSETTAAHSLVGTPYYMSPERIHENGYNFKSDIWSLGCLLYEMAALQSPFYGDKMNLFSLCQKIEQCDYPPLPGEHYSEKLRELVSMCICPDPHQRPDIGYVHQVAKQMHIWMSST

| SMILES | residual binding, % of control [1] [%] | residual binding, % of control [2] [%] | residual binding, % of control [3] [%] | residual binding, % of control [4] [%] | residual binding, % of control [5] [%] | residual activity [6] [%] | residual activity [7] [%] | residual activity [8] [%] | residual activity [9] [%] |
| --- | --- | --- | --- | --- | --- | --- | --- | --- | --- |
| CCOC(=O)c1sc(-c2ccncc2)nc1O | 97 | 76 | 89 | 92 | 65 | 100 | 93 | 65 | 100 |
| NC(=O)c1sc(-c2ccnc(N)n2)nc1-c1ccc(Cl)cc1Cl | 41 | 100 | 52 | 34 | 34 | 76 | 83 | 81 | 91 |
| COc1ccc(-c2nc(-c3ccnc(N)n3)sc2C(N)=O)c(Cl)c1 | 34 | 100 | 62 | 27 | 49 | 87 | 46 | 85 | 100 |
